According to the EternaBench riboswitch data:

System: MS2 coat protein
Test: apparent Kd, MS2 coat protein; higher = weaker binding; RNA-MaP array; FMN 200 µM where present
How it was run: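 Two titrations, one without ligand and one with constant ligand, were run with SNAP-549-labelled MS2 coat protein from 0.7 or 1.5 nM, doubling to 3 µM. The targets were designs transcribed by stalled E. coli RNA polymerase on Illumina sequencing-chip clusters, in 100 mM Tris-HCl pH 7.5, 80 mM KCl, 4 mM MgCl2, BSA, DTT, yeast tRNA and Tween-20. The apparent Kd is the median of filtered per-cluster binding-curve fits, with green signal normalised to red-channel RNA signal and control-cluster median Fmax.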

[1] = designed as: OFF switch for flavin mononucleotide, no ligand
[2] = ligand present: flavin mononucleotide, designed as: OFF switch for flavin mononucleotide
[3] = designed as: ON switch for flavin mononucleotide, no ligand
[4] = ligand present: flavin mononucleotide, designed as: ON switch for flavin mononucleotide

Sequence | apparent Kd [1] | apparent Kd [2] | apparent Kd [3] | apparent Kd [4]
GUAGAGUAAGGAUAUGGUGAAUAGGAUAGAAUGGUUAGAAACUAGAAGGUACAUGAGGAUCACCCAUGUAAUGU | 21.7 nM | 20.7 nM | – | –
AACAUGUGAGGAUAUUAGUUGUACGUCAAUAGACGUAUAAGUGAGAAGGCACAUGAGGAUCACCCAUGUUCCUG | 43.7 nM | 464 nM | – | –
AUCAGCUCGUCAGGAUAUACGUCACUGCGUCAGCAGUGUGGUAAGAUCACAUGAGGAUCACCCAUGUAGAAGGGACGAGCUGCU | 14 nM | 264 nM | – | –
GCAAAGCCUGACAUGAGGAUCACCCAUGUUAGAUUGUUAUGUCAGGAUAUUGUCUAGAAACUAGACAAGAAGGGAUGCUUUGCU | – | – | 421 nM | 25.3 nM
AAACAGUACGAGAAGGGCUACAUGAGGAUCACCCAUGUAGACGGUCGUGUGGCAGGAUAUCGAACGCACCCGAAACGGUGUGUU | 5.07 nM | 7.03 nM | – | –
GGUUGUCAUAGUCAUCCUUUCCGUACAUGAGGAUCACCCAUGUAGGAUAUGCUACUCUCGGUGUGGCAGAAGGGCGUGUGUCUU | 18.2 nM | 18.8 nM | – | –
GUCAGACGAGGAUAUAGAUUUGAUAACAUGAGGAUCACCCAUGUGAUCGAUAGAUCAGAUUUAGAAGGCGUCUGAC | 410 nM | 458 nM | – | –
UGGUGGAAGCAGGAUAUGCUAGAAGUGUAGAAUGCAGAAGGGCUAACAUGAGGAUCACCCAUGUAAGAGGUGUU | 319 nM | 237 nM | – | –
CUGCUGGAGCUUUGCUUUAGUCGUACAUGAGGAUCACCCAUGUAGGAUAUGGUAGGCUAUGCUUACUAGAAGGAUAGAGUGGUC | 62.3 nM | 32.2 nM | – | –
CUGUGACGGUGCGCAAGUGGACGUAGAAGGGUCACAUGAGGAUCACCCAUGUGGGCCUGCUAGUGACAGGAUAUACGUUCGUAC | 13.7 nM | 38.3 nM | – | –
GUCACCCGAUGAGGAUAUGCACAUGAGGAUCACCCAUGUGACCUCAUCGUGCCGGGAAGCCGGCUGCAGAAGGCAUUGAGGGAU | 7.76 nM | 7.25 nM | – | –
AAGUCACAUGAGGAUCACCCAUGUCGUAAACGAUGAGGAUAUAGGAACGAAAGAAAAAAACUAGAAGGUAUAACAA | – | – | 52.2 nM | 52 nM
UUACAGCAAGGAUAUACGGGCUGUGCUUUUCAUUUCUUACAACAUGAGGAUCACCCAUGUAGAAGGUGCAACAU | 32.6 nM | 73.7 nM | – | –
GUAUGGAGUACAGGAUAUGUAAGUUUUAAGUGUAUUGGUUAUUACUUAAUUACAGAAGGGUAUUACAUGAGGAUCACCCAUGUA | – | – | 12.8 nM | 9.5 nM
UCACGGGAUUGAGGAUAUAUAUGAAUUUUUUUUAUAGAAGGCAAAAUGUUAGAUUAUUCACUAUACAUGAGGAUCACCCAUGUU | 26.9 nM | 24.2 nM | – | –
ACAUGAGGAUCACCCAUGUUAUCCGGGACUUCAAUUGUUUCUAGAAGGCUGUCUGCUUGUUAGUCAGAGGAUAUAGAAUCAAAU | 11.4 nM | 11 nM | – | –
UUAUUAUGUGUAGGAUAUGCAUAUUAUUAUUAUGCAGAAGGACAUGAGGAUCACCCAUGUAUAUUGUUAUUAUAUAUUAUAUAU | 11.5 nM | 16.7 nM | – | –
GUCGUGUGAGGAUAUGGAUCGACGCAGUGACAGUCAGCGACCUAGAAGGCACAUGAGGAUCACCCAUGUAUGUG | 54.6 nM | 97.5 nM | – | –
UAUAUAUAGUAAGGAUAUGUAAUUAUUUCAUAAACAGAAGGUACUGACAUGAGGAUCACCCAUGUUUUAGUGUGGGCAUGUAGA | 79.8 nM | 108 nM | – | –
AACUGACAUGAGGAUCACCCAUGUCAGGAUAUGCUUCAUAAAAUAAAAAUAAAAUGAUGCAGAAGGGACAUGGA | 27.1 nM | 39.6 nM | – | –
UUAAAUCAUGUAGGAUAUGCAUGGCGAAGCUACGCAGAAGGACAUGAGGAUCACCCAUGUUAUAGCUAGGCAGUUCCCUGGCAA | 70.2 nM | 214 nM | – | –
GUUUUUCCUCAUGUACAUGAGGAACAUGAGGAUCACCCAUGUAGAAGGAAUUCCCUUAAAUUAAGUUAGGAUAUACAUAUAUUU | 107 nM | 77.4 nM | – | –
UAUAUAAUUAAGAGCUGGAACUCAACAUGAGGAUCACCCAUGUAGGAUAUCAGCACGAUAAGUGCUGAGAAGGACAUCCAGCUC | 16.6 nM | 17.8 nM | – | –
CGGCUGCUACGCCAGCUCGACGCACAGGAUAUGCUGUUACAUGAGGAUCACCCAUGUGGCCAAGAGCAGAAGGGUGAUUCGCGA | – | – | 33.6 nM | 35 nM
CUGUUCCAUGUAGGAUAUGCAUAUUCUCAUUAUGCAGAAGGACAUGAGGAUCACCCAUGUAUGUUAUUAUCAUAUGUUACAUGU | 34.3 nM | 241 nM | – | –
GGGAAGUUAGGAUAUGCUGCUCGUCACUUGCGUGAUGAGUAGCAGAAGGGACAUGAGGAUCACCCAUGUAAAGA | 41.6 nM | 26.2 nM | – | –
UGAGUGCUGCGAGGAUAUACAUGAGGAUCACCCAUGUAAAUGUGUGAGGCUUUGCCUCACACAAUGUAGAAGGCGCAGUACUCU | 14.5 nM | 17.2 nM | – | –
UGGUGACGUGUAGGAUAUGGAGGUGGGUUUUGGCCAGAAGGACAUGAGGAUCACCCAUGUGGUAGAGGGUUGGCGGCGGCCCGU | 16.9 nM | 15.1 nM | – | –

Sequence | apparent Kd [1] | apparent Kd [2] | apparent Kd [3] | apparent Kd [4]
AAAAAACAUGAGGAUCACCCAUGUAAGGAUAUGCGAAAAAAAAAAAAAAAAAAAAAAAGCAGAAGGUACAAAAA | 99.1 nM | 94.9 nM | – | –
UUGGACGUCGUAGUAUAUGUAGGAUAUUCCUACAUGAGGAUCACCCAUGUUGACAUGGAAGAAGGACAGAAGGACGAUGUCCAU | – | – | 144 nM | 6.12 nM
CAGCUGAAUGUGAGGAUAUGUCUAGCCUCGGCUAGACAGAAGGCACAUGAGGAUCACCCAUGUCUCAACAGCUG | 38.8 nM | 675 nM | – | –
UAGAAUCGAGGAUAUACAUGAGGAUCACCCAUGUGUGGCCAUUUGGUGUGGUCGUCAGGUAGAAGGCGAUUACA | 160 nM | 15.6 nM | – | –
UCCUGGCGAGGAUAUACAAUGUUUUUCGCGUGUUGUUGGGAACAUGAGGAUCACCCAUGUAGAAGGUGCUACUG | 409 nM | 286 nM | – | –
UCGAACGGAAAUAAAGUAAAUAGACAUGAGGAUCACCCAUGUAAGGAUAUGCCUACUAAAAGUAGGCAGAAGGUACGCGUUCGA | 17.5 nM | 19.2 nM | – | –
GGAAUAUUUACAGGAUAUGUUUUGUUAAGUCGAGCAGAAGGGUGGAUGUCUUACACGGUUUGUUACAUGAGGAUCACCCAUGUC | – | – | 264 nM | 260 nM
AGAAUAGAAAGAUUAAUAUGAAUACAUGAGGAUCACCCAUGUAAGGAUAUCGACGUCAAUGACGUCGAGAAGGUACAUAAUAAG | 17.7 nM | 17.6 nM | – | –
UAAUCGUUGCAGAAGGUUAUUAUUUUAUCGUGUCUCUUAACAUGAGGAUCACCCAUGUUUUUGAUGAAGGAUAUGCAACGGUAG | 7.54 nM | 7.09 nM | – | –
GGCACACAUGAGGAUCACCCAUGUGAGGAUAUGUUAGUUUCGGCCAAAGCCGAAAUUAACAGAAGGCACAUGCC | 14.9 nM | 26.4 nM | – | –
UGUUUUGUACAUGAGGAUCACCCAUGUUAAUAUGUGGUAGUCAGAAGGCAUUGUUUGAGAUAUUAUGAGGAUAUGAUUAGUCUG | – | – | – | 43.9 nM
AAGACACAUGAGGAUCACCCAUGUUAGGAUAUACGCAUGCAUGCAUGCAUGCAUGCAAGUAGAAGGAACCAUGC | 30.5 nM | 30.6 nM | – | –
AAUAACAGAGGAUAUACUAUUUUAUGUGUUUAUUGUUUUAAACAUGAGGAUCACCCAUGUAGAAGGCUGAUUAA | 69.7 nM | 105 nM | – | –
AUUUGAAUCGUAGGAUAUCGCUUAAAUUUAACACGAGAAGGACGAACAUGAGGAUCACCCAUGUAUCAUGGUGUAGAUAAUUUG | 82.5 nM | 353 nM | – | –
GUGUACAGAGGAUAUACAGGAGCUAGGAAACUAGCAACUUCACAUGAGGAUCACCCAUGUAGAAGGCUGUACAC | 15.3 nM | 49.7 nM | – | –
GUGCAUUCGUAGAAGGGUGACAUGAGGAUCACCCAUGUGCGCUGGGCUCAGGAUGCCUCAGCGCCACAGGAUAUACGAAGCACC | – | – | 97.6 nM | 35.1 nM
GUGCCUUGGGAGAAGGCCGUAUGCAAAGCAUACGGAGGAUAUCCAUACCGGAAACGGACAUGAGGAUCACCCAUGUGGCACAAA | – | – | 15.1 nM | 6.03 nM
GCCGGGUAGGCAGGAUAUCCUCGCGCAAACACAUGAGGAUCACCCAUGUACACAAAACGUGAUAUGGAGAAGGGCCGACCCGCA | – | – | 26.6 nM | 5.28 nM
GGAAAUUAGCAAGGAUAUCGGCUUACUAUAACUUUAUGCCCUGGGACAUGAGGAUCACCCAUGUACGAGAAGGUGCUAACUACA | 23.6 nM | 36.9 nM | – | –
AAAAAGUGAGGAUAUCGAAAAAAAAAAAAAAAAAAAAAAAACGAGAAGGCACAUGAGGAUCACCCAUGUAAAAA | 35.8 nM | 44.9 nM | – | –
GCGUUGAUGUAGAAGGUACAUGAAUACUUUUAAUACCUCAAGUAACAUGAGGAUCACCCAUGUAGUAAGGAUAUACAUGAACGC | – | – | 34.7 nM | 29.5 nM
GCACGAUAUCAGGAUAUGACUAGCCUCGGCUAGUCAGAAGGGAUGACAUGAGGAUCACCCAUGUGAUCACGUGC | 57.2 nM | 77.9 nM | – | –
GCUAUUGGCUAAGGAUAUGGAUACAUGAGGAUCACCCAUGUAAGAAUUGUGAUCAUAUAAAUGAUCCAGAAGGUAGCUGUUAGC | 280 nM | 502 nM | – | –
AUAUCUCCCUAGAAGGUGUAACGACAAUUGCAUCACGUAGUUGGCGUAGCAAGGAUAUGGGACAUGAGGAUCACCCAUGUGGAU | – | – | 15.9 nM | 8.88 nM
GGGUUGGGAGGAUAUCCAAUAUAUGACAUGAGGAUCACCCAUGUUUCCACUCGUACCUCCGGAGAAGGCCCUUCCC | 19.3 nM | 20 nM | – | –
AUACUCAAUGAAGGAUAUCUCAGCAUAAACCUGAGAGAAGGUCAUUGUUACAUGAGGAUCACCCAUGUUGUAGUUAAUGGGUAA | 504 nM | 573 nM | – | –
AGGAGGUCAGGAUAUGCUGCUCGUCACUUGCGUGAUGAGUAGCAGAAGGGACAUGAGGAUCACCCAUGUAAAGA | 55.7 nM | 95.7 nM | – | –
